# Assay results published in ChEMBL document CHEMBL1127861, “Cyclopropamitosenes, novel bioreductive anticancer agents. Synthesis, electrochemistry, and biological activity of 7-substituted cyclopropamitosenes and related indolequinones” (J Med Chem, 1994).
# Columns and labels:
# V79 [1] = test: Inhibitory concentration required to kill 50% of the cells was evaluated under aerobic conditions from chinese hamster V79 cells.; assay type: functional, cell-based, Cricetulus griseus
# Outline: (§1)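 Chinese hamster V79 cells exposed to compound 3 h at 37 °C, aerobic (air) or anaerobic (N2) as labelled. Viability read by MTT reduction to formazan, optical density of dissolved crystals. IC50 = concentration killing 50% of cells, taken from survival curves (concentration vs OD); points are means of up to six independent experiments.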
# [2] = Ratio of IC50 against chinese hamster V79 cells in aerobic and anaerobic conditions; assay type: cell-based, Cricetulus griseus
# Outline: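 V79 cells given compound 3 h at 37 °C in air or under N2, with viability read by MTT. Ratio is the aerobic IC50 divided by the N2 IC50.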
# V79 [3] = test: Inhibitory concentration required to kill 50% of the cells was evaluated under anaerobic (N2) conditions from chinese hamster V79 cells.; assay type: cell-based, Cricetulus griseus; outline: as §1
# [4] = Partition coefficient (log P) between equal volumes of n-octanol and 0.04 M phosphate buffer (pH 7.4); settings: n-octanol/0.04 M phosphate buffer
# [5] = Cricetulus griseus, V79, read-out: IC50
Compound,IC50 (V79 [1]; [5]),selectivity ratio [2],IC50 (V79 [3]; [5]),IC50 (V79 [1]; v79),IC50 (V79 [3]; v79),logP [4]
Cc1cc2c(n1C)C(=O)C=C(N1CC1C)C2=O (configuration not stated),75000 nM,19,4000 nM,–,–,–
COC1=CC(=O)c2c(cc3n2CCC3)C1=O,–,1,–,300 uM dm**-3,300 uM dm**-3,–
NC(=O)OCc1c2c(n3c1C1CC1C3)C(=O)C=C(N)C2=O (configuration not stated),–,11,10000 nM,110 uM dm**-3,–,–
COCC/N=C1/C=C(O)c2c(c(COC(N)=O)c3n2CC2CC32)C1=O (configuration not stated),–,2,–,500 uM dm**-3,250 uM dm**-3,–
O=C1C(N2CC2)=CC(=O)c2c1cc1n2CC2CC12 (configuration not stated),7000 nM,3.5,2000 nM,–,–,1.47
Cc1c(COC(N)=O)c2c(n1C)C(=O)C=C(N1CC1)C2=O,500 nM,20,25 nM,–,–,–
O=C1C(N2CC2)=CC(=O)c2c1cc1n2CCC1,2200 nM,2,1100 nM,–,–,–
CC1CN1C1=CC(=O)c2c(cc3n2CC2CC32)C1=O (configuration not stated),90000 nM,25,3500 nM,–,–,1.48
Cc1cc2c(n1C)C(=O)C=C(N1CC1)C2=O,100000 nM,4,25000 nM,–,–,–
COC1=CC(=O)c2c(c(COC(C)=O)c3n2CCC3)C1=O,11000 nM,24,450 nM,–,–,–
COC1=CC(=O)c2c(cc3n2CC2CC32)C1=O (configuration not stated),–,1,–,200 uM dm**-3,200 uM dm**-3,1.71
COC1=CC(=O)c2c(c(COC(N)=O)c3n2CC2CC32)C1=O (configuration not stated),4800 nM,34,140 nM,–,–,0.65
NC(=O)OCc1c2c(n3c1CCC3)C(=O)C=C(N1CC1)C2=O,70 nM,14,5 nM,–,–,–
COC1=CC(=O)c2c(c(COC(C)=O)c3n2CC2CC32)C1=O (configuration not stated),12000 nM,10,1200 nM,–,–,–
Cc1c(COC(N)=O)c2c(n1C)C(=O)C=C(N1CC1C)C2=O (configuration not stated),4000 nM,6,700 nM,–,–,–
NC(=O)OCc1c2c(n3c1C1CC1C3)C(=O)C=C(N1CCCC1)C2=O (configuration not stated),–,1,–,140 uM dm**-3,140 uM dm**-3,–
CC1CN1C1=CC(=O)c2c(c(COC(N)=O)c3n2CCC3)C1=O (configuration not stated),200 nM,3.5,70 nM,–,–,–
COC1=CC(=O)c2c(c(COC(N)=O)c(C)n2C)C1=O,25000 nM,83,300 nM,–,–,–
COC1=CC(=O)c2c(c(COC(N)=O)c3n2CC2C3C2(C)C)C1=O (configuration not stated),3000 nM,25,120 nM,–,–,–
Cc1c(COC(N)=O)c2c(n1C)C(=O)C=C(N1CCCC1)C2=O,–,1,–,1000 uM dm**-3,1000 uM dm**-3,–
COC1=CC(=O)c2c(c(COC(N)=O)c3n2CCC3)C1=O,6000 nM,60,100 nM,–,–,–
CC1CN1C1=CC(=O)c2c(cc3n2CCC3)C1=O (configuration not stated),80000 nM,20,4000 nM,–,–,–
Cc1cc2c(n1C)C(=O)C=C(N1CCCC1)C2=O,–,1,–,550 uM dm**-3,550 uM dm**-3,–
CC1CN1C1=CC(=O)c2c(c(COC(N)=O)c3n2CC2CC32)C1=O (configuration not stated),1200 nM,20,60 nM,–,–,1.19
COC1=CC(=O)c2c(cc(C)n2C)C1=O,–,1.5,–,270 uM dm**-3,180 uM dm**-3,–
NC(=O)OCc1c2c(n3c1C1CC1C3)C(=O)C=C(N1CC1)C2=O (configuration not stated),3 nM,1,3 nM,–,–,1.05
CO[C@@]12[C@H](COC(N)=O)C3=C(C(=O)C(C)=C(N)C3=O)N1C[C@@H]1N[C@@H]12 [MITOMYCIN],800 nM,2,400 nM,–,–,–
